Results as given in ChEMBL document CHEMBL1133454, “Structure-activity studies of reduced-size gonadotropin-releasing hormone agonists derived from the sequence of an endothelin antagonist” (J Med Chem, 2000).
Square brackets hold non-standard residues; d marks the D form. Peptide text beside a SMILES is read from it. * marks the point of attachment. X1 = CC(C)C[C@@H](C(=O)*)N1C(=O)N[C@H](Cc2c[nH]c3ccccc23)C1=O

Each molecule was assayed against T1, Gonadotropin-releasing hormone receptor (Rattus norvegicus, UniProt P30969) (assay: Inhibition constant for the displacement of specific binding of [125I][D-Lys6]-GnRH (Kd=177 pM) bound to rat pituitary membranes; No significant binding at 10 uM).
T1 sequence (P30969 whole entry): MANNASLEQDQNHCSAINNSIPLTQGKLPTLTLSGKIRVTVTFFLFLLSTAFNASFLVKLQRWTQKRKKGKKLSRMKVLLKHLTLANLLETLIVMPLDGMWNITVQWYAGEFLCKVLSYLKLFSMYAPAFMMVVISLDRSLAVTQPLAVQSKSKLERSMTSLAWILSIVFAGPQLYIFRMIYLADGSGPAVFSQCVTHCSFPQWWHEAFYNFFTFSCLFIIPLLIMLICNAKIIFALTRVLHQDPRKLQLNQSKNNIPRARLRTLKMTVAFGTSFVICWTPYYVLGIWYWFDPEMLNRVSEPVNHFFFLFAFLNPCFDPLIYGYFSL
Format: cell membranes, Membrane
Outline: (§1)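 Membranes from proestrous Wistar-derived rat pituitaries (25 μg protein/tube) incubated 90 min at 4 °C with 23.5 pM 125I-[D-Lys6]GnRH plus increasing unlabeled peptide (up to 10 μM, DMSO ≤1%) in 10 mM Tris-HCl/0.1% BSA. Filtration on GF/C, gamma counting. Nonspecific binding from 1 μM [D-Lys6]GnRH. Ki fitted from displacement curves; two experiments in triplicate, mean ± SEM.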

Row | SMILES | Ki
1 | CC[C@H](C)[C@H](N)C(=O)N[C@H](C(=O)N[C@@H](Cc1ccccc1)C(=O)N[C@H](Cc1c[nH]c2ccccc12)C(=O)N[C@@H](CC(C)C)C(=O)N[C@@H](CC(=O)O)C(=O)O)[C@@H](C)CC | Not Active
2 | CC[C@H](C)[C@H](N)C(=O)N[C@H](C(=O)N[C@@H](Cc1c[nH]cn1)C(=O)N[C@H](Cc1c[nH]c2ccccc12)C(=O)N[C@@H](CC(C)C)C(=O)N[C@@H](CC(=O)O)C(=O)O)[C@@H](C)CC | Not Active

What follows are molecules tested against T2, Endothelin receptor (Rattus norvegicus, UniProt P26684+P21451) (assay: Inhibition constant for the displacement of specific binding of [125I]-ET (Kd=2 nM) bound to rat pituitary membrane).
T2 sequence (P26684 whole entry): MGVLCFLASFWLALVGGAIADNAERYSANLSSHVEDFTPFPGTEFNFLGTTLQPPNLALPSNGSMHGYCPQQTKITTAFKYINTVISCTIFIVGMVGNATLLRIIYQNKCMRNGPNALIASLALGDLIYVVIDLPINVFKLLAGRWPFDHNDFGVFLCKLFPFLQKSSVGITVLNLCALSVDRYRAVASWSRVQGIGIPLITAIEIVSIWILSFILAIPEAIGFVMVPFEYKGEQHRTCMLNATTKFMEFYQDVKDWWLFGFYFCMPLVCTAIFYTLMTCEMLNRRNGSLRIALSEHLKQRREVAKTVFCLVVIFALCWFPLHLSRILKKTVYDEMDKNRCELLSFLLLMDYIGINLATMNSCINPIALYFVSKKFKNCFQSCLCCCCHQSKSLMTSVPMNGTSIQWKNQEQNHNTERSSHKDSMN
T2 sequence (P21451 whole entry): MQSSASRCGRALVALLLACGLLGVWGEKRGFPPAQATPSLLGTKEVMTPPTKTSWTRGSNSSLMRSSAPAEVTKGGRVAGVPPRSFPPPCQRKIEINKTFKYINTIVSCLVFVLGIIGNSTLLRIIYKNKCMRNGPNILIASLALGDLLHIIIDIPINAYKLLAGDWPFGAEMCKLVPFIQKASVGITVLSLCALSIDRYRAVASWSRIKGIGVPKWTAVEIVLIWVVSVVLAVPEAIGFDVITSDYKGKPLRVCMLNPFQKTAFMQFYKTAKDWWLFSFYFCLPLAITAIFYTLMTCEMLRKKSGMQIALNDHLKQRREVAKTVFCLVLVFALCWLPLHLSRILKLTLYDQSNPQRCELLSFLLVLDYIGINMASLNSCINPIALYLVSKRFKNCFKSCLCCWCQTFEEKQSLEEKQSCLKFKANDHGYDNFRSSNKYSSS
Format: tissue-based, Pituitary gland

Row | SMILES | Ki [µM]
3 | CC[C@H](C)[C@H](NC(=O)[C@H](CC(=O)O)NC(=O)[C@H](CC(C)C)N1C(=O)N[C@H](Cc2c[nH]c3ccccc23)C1=O)C(=O)N[C@H](C(=O)N[C@@H](Cc1c[nH]c2ccccc12)C(=O)O)[C@@H](C)CC (X1-DIIW-OH) | 6
4 | CC[C@H](C)[C@H](NC(=O)[C@H](CC(=O)O)NC(=O)[C@H](CC(C)C)NC(=O)[C@H](N)Cc1c[nH]c2ccccc12)C(=O)N[C@H](C(=O)N[C@@H](Cc1c[nH]c2ccccc12)C(=O)O)[C@@H](C)CC | 55

These molecules were tested against T1, Gonadotropin-releasing hormone receptor (assay: Inhibition constant for the displacement of specific binding of [125I][D-Lys6]-GnRH (Kd=177 pM) bound to rat pituitary membranes).
Format: cell membranes, Membrane
Outline: as §1

Row | SMILES | Ki [µM]
5 | CC[C@H](C)[C@H](N)C(=O)N[C@H](C(=O)N[C@@H](Cc1c[nH]c2ccccc12)C(=O)N[C@H](C)C(=O)N[C@@H](CC(C)C)C(=O)N[C@@H](CC(=O)O)C(=O)O)[C@@H](C)CC | > 10
6 | CC[C@H](C)[C@@H]1NC(=O)[C@H](CC(=O)O)NC(=O)[C@H](CC(C)C)NC(=O)[C@@H](Cc2c[nH]c3ccccc23)NC(=O)[C@H](Cc2c[nH]c3ccccc23)NC(=O)[C@H]([C@@H](C)CC)NC1=O | 0.7
7 | CC[C@H](C)[C@@H]1NC(=O)CSC[C@@H](C(=O)O)NC(=O)[C@H](CC(C)C)NC(=O)[C@@H](Cc2c[nH]c3ccccc23)NC(=O)[C@H](Cc2c[nH]c3ccccc23)NC(=O)[C@H]([C@@H](C)CC)NC1=O | 0.32
8 | CC[C@H](C)[C@H](N)C(=O)N[C@H](C(=O)N[C@@H](Cc1c[nH]c2ccccc12)C(=O)N[C@H](Cc1ccccc1)C(=O)N[C@@H](CC(C)C)C(=O)N[C@@H](CC(=O)O)C(=O)O)[C@@H](C)CC | 8
9 | CC[C@H](C)[C@H](NC(=O)[C@H](CCCNC(=N)N)NC(=O)[C@H](CC(C)C)NC(=O)[C@@H](Cc1c[nH]c2ccccc12)NC(C)=O)C(=O)N[C@H](C(=O)N[C@@H](Cc1c[nH]c2ccccc12)C(=O)O)[C@@H](C)CC | 2
10 | CC[C@H](C)[C@H](NC(=O)[C@H](CC(=O)O)NC(=O)[C@H](CC(C)C)N1C(=O)N[C@H](Cc2c[nH]c3ccccc23)C1=O)C(=O)N[C@H](C(=O)N[C@@H](Cc1c[nH]c2ccccc12)C(=O)O)[C@@H](C)CC (X1-DIIW-OH) | 0.23
11 | CC[C@H](C)[C@H](NC(=O)[C@H](CC(=O)O)NC(=O)[C@H](CC(C)C)NC(=O)[C@@H](Cc1c[nH]c2ccccc12)NC(C)=O)C(=O)N[C@H](C(=O)N[C@@H](Cc1c[nH]c2ccccc12)C(=O)O)[C@@H](C)CC (Ac-[dW]LDIIW-OH) | 1.9
12 | CC[C@H](C)[C@H](N)C(=O)N[C@H](C(=O)N[C@@H](Cc1c[nH]c2ccccc12)C(=O)N[C@H](Cc1c[nH]cn1)C(=O)N[C@@H](CC(C)C)C(=O)N[C@@H](CC(=O)O)C(=O)O)[C@@H](C)CC | 0.5
13 | CC[C@H](C)[C@H](N)C(=O)N[C@H](C(=O)N[C@@H](Cc1c[nH]c2ccccc12)C(=O)N[C@H](Cc1c[nH]c2ccccc12)C(=O)N[C@@H](CC(C)C)C(=O)N[C@@H](CC(=O)O)C(=O)O)[C@@H](C)CC | 0.7
14 | CC[C@H](C)[C@H](NC(=O)[C@H](CC(=O)O)NC(=O)[C@H](CC(C)C)NC(=O)[C@H](N)Cc1c[nH]c2ccccc12)C(=O)N[C@H](C(=O)N[C@@H](Cc1c[nH]c2ccccc12)C(=O)O)[C@@H](C)CC | 8
15 | CC[C@H](C)[C@H](N)C(=O)N[C@H](C(=O)N[C@@H](Cc1c[nH]c2ccccc12)C(=O)N[C@@H](Cc1c[nH]c2ccccc12)C(=O)N[C@@H](CC(C)C)C(=O)N[C@@H](CC(=O)O)C(=O)O)[C@@H](C)CC | 4
